Seven compounds from ChEMBL document CHEMBL4831480, “Identification of First-in-Class Inhibitors of Kallikrein-Related Peptidase 6 That Promote Oligodendrocyte Differentiation” (J Med Chem, 2021) can be followed below.

A word on the inhibition: it is how much of the control response was suppressed.

Tissue-type plasminogen activator (Homo sapiens), sequence (P00750 36-562 limits assumed): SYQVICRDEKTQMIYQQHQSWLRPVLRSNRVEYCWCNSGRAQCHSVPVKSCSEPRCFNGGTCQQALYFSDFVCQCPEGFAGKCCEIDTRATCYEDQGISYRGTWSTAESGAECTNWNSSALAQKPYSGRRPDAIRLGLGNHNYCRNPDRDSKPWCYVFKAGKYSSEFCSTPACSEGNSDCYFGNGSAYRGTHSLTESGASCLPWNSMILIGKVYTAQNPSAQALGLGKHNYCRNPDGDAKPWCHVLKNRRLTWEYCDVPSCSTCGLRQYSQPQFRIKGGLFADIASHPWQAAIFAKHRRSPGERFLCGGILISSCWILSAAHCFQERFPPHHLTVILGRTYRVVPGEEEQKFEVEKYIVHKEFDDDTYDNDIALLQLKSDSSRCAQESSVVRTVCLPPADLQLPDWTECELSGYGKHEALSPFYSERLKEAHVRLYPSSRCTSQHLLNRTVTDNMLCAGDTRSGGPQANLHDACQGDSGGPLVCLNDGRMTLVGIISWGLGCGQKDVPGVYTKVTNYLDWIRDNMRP

In the first assay the target is Kallikrein-5 (Homo sapiens) (UniProt Q9Y337). Briefly: Inhibition of KLK5 (unknown origin) assessed as inhibition of release of AMC fluorescent product using H-VPR-AMC as substrate at 10 uM incubated for 30 mins by microplate reader relative to control.
Kallikrein-5 (Homo sapiens), sequence (Q9Y337 whole entry): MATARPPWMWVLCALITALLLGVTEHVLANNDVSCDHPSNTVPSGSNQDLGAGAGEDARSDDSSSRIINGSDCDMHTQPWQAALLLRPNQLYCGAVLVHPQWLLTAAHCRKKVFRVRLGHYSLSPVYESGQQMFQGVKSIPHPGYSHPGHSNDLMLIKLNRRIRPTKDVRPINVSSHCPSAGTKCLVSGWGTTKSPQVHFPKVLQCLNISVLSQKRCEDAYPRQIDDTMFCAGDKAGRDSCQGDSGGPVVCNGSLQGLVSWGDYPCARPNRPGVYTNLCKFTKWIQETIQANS
Turning to `Cl.NCc1ccc(NC(=O)c2cc3ccccc3cc2O)cc1`, the inhibition stood at 4%.

In the case of `Cc1ccc2ccc(C(=O)Nc3ccc(CN)cc3)c(O)c2c1`, the inhibition came to 0%.

In the case of `COc1ccc2c(O)c(C(=O)Nc3ccc(CN)cc3)ccc2c1`, the inhibition worked out at 31%.

With `Cl.NCc1ccc(NC(=O)c2ccc3ccccc3c2O)cc1`, the inhibition stood at 22%.

For the compound `Cc1ccc(C(=O)Nc2ccc(CN)cc2)c(O)c1.Cl`, the inhibition stood at 5%.

With `CC(C)c1ccc(C(=O)Nc2ccc(CN)cc2)c(O)c1`, the inhibition is 24%.

Take `CC(C)(C)c1ccc(O)c(C(=O)Nc2ccc(CN)cc2)c1.Cl`: the inhibition came out at 35%.

A further assay has as its target T1, Caspase-6 (Homo sapiens) (UniProt P55212).
T1 sequence (whole entry): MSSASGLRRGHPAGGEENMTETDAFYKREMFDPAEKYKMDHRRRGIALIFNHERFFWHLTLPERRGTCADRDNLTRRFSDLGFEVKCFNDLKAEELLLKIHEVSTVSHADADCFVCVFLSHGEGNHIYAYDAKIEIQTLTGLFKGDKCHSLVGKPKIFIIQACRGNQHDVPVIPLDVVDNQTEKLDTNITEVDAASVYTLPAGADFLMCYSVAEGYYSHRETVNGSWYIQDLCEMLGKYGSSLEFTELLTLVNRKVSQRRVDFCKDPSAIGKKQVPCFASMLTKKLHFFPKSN
Briefly: Inhibition of Caspase-6 (unknown origin) assessed as inhibition of release of AMC fluorescent product using Ac-VEID-AMC as substrate at 10 uM incubated for 30 mins by microplate reader relative to control. Put shortly:
(§1)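 Each inhibitor at 10 μM was preincubated 15 min at 37 °C with the protease at an optimized concentration in its own buffer. Reaction started with AMC substrate: Ac-VDVAD-AMC 25 μM (caspase-2), Ac-DEVD-AMC 10 μM (caspase-3), Ac-VEID-AMC 100 μM (caspase-6), Z-LR-AMC 50 μM (cathepsin L), Z-GGR-AMC 100 μM (tPA). Read for 30 min at 37 °C; % inhibition from initial rates versus DMSO; 3 independent experiments.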
Regarding `Cl.NCc1ccc(NC(=O)c2cc3ccccc3cc2O)cc1`, the inhibition came out at 40%.

`Cc1ccc2ccc(C(=O)Nc3ccc(CN)cc3)c(O)c2c1`: the inhibition turned out to be 31%.

Take `COc1ccc2c(O)c(C(=O)Nc3ccc(CN)cc3)ccc2c1`: the inhibition was determined as 70%.

In the case of `Cl.NCc1ccc(NC(=O)c2ccc3ccccc3c2O)cc1`, the inhibition was 56%.

For the compound `Cc1ccc(C(=O)Nc2ccc(CN)cc2)c(O)c1.Cl`, the inhibition turned out to be 5%.

Regarding `CC(C)c1ccc(C(=O)Nc2ccc(CN)cc2)c(O)c1`, the inhibition came to 12%.

On to `CC(C)(C)c1ccc(O)c(C(=O)Nc2ccc(CN)cc2)c1.Cl`, for which the inhibition stood at 13%.

The next assay concerns the target T2, Kallikrein-14 (Homo sapiens) (UniProt Q9P0G3).
T2 sequence (whole entry): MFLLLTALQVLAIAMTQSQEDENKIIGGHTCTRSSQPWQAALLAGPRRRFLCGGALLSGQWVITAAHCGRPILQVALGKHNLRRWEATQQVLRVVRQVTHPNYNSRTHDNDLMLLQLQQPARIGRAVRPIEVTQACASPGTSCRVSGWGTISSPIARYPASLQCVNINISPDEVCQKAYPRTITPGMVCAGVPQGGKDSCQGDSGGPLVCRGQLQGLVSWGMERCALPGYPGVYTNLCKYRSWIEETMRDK
Briefly: Inhibition of KLK14 (unknown origin) assessed as inhibition of release of AMC fluorescent product using H-VPR-AMC as substrate at 10 uM incubated for 30 mins by microplate reader relative to control.
Consider `Cl.NCc1ccc(NC(=O)c2cc3ccccc3cc2O)cc1`, for which the inhibition stood at 5%.

Regarding `Cc1ccc2ccc(C(=O)Nc3ccc(CN)cc3)c(O)c2c1`, the inhibition was found to be 4%.

Turning to `COc1ccc2c(O)c(C(=O)Nc3ccc(CN)cc3)ccc2c1`, the inhibition is 16%.

With `Cl.NCc1ccc(NC(=O)c2ccc3ccccc3c2O)cc1`, the inhibition is 11%.

As for `Cc1ccc(C(=O)Nc2ccc(CN)cc2)c(O)c1.Cl`, the inhibition turned out to be 3%.

As for `CC(C)c1ccc(C(=O)Nc2ccc(CN)cc2)c(O)c1`, the inhibition was found to be 12%.

For `CC(C)(C)c1ccc(O)c(C(=O)Nc2ccc(CN)cc2)c1.Cl`, the inhibition came to 1.5%.

A further assay addresses T3, Caspase-3 (Homo sapiens) (UniProt P42574).
T3 sequence (whole entry): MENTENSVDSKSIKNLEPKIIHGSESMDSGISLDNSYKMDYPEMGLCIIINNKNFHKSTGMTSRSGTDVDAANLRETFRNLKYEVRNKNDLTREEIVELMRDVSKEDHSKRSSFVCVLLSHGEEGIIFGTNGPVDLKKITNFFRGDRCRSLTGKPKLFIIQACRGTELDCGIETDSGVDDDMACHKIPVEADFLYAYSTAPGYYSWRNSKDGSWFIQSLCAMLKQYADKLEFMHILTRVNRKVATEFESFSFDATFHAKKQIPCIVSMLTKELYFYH
Briefly: Inhibition of Caspase-3 (unknown origin) assessed as inhibition of release of AMC fluorescent product using Ac-DEVD-AMC as substrate at 10 uM incubated for 30 mins by microplate reader relative to control. Put shortly: as §1
For `Cl.NCc1ccc(NC(=O)c2cc3ccccc3cc2O)cc1`, the inhibition came out at 5%.

As to `Cc1ccc2ccc(C(=O)Nc3ccc(CN)cc3)c(O)c2c1`, the inhibition came to 10%.

On to `COc1ccc2c(O)c(C(=O)Nc3ccc(CN)cc3)ccc2c1`, for which the inhibition came to 3%.

Take `Cl.NCc1ccc(NC(=O)c2ccc3ccccc3c2O)cc1`: the inhibition is 10%.

Consider `Cc1ccc(C(=O)Nc2ccc(CN)cc2)c(O)c1.Cl`, for which the inhibition was 0%.

`CC(C)c1ccc(C(=O)Nc2ccc(CN)cc2)c(O)c1`: the inhibition turned out to be 13%.

Take `CC(C)(C)c1ccc(O)c(C(=O)Nc2ccc(CN)cc2)c1.Cl`: the inhibition worked out at 11%.

The next assay has as its target T4, Kallikrein-8 (Homo sapiens) (UniProt O60259).
T4 sequence (whole entry): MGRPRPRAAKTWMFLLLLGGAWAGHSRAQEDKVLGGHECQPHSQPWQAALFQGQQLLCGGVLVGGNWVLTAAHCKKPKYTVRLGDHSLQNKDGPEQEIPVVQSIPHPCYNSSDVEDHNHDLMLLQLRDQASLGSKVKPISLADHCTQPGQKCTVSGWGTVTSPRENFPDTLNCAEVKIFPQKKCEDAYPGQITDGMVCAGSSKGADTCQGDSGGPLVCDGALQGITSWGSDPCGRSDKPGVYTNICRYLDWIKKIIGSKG
Briefly: Inhibition of KLK8 (unknown origin) assessed as inhibition of release of AMC fluorescent product using H-VPR-AMC as substrate at 10 uM incubated for 30 mins by microplate reader relative to control.
For `Cl.NCc1ccc(NC(=O)c2cc3ccccc3cc2O)cc1`, the inhibition is 61%.

For `Cc1ccc2ccc(C(=O)Nc3ccc(CN)cc3)c(O)c2c1`, the inhibition turned out to be 53%.

For the compound `COc1ccc2c(O)c(C(=O)Nc3ccc(CN)cc3)ccc2c1`, the inhibition came out at 45%.

Take `Cl.NCc1ccc(NC(=O)c2ccc3ccccc3c2O)cc1`: the inhibition worked out at 22%.

Consider `Cc1ccc(C(=O)Nc2ccc(CN)cc2)c(O)c1.Cl`, for which the inhibition amounted to 34%.

As to `CC(C)c1ccc(C(=O)Nc2ccc(CN)cc2)c(O)c1`, the inhibition amounted to 58%.

With `CC(C)(C)c1ccc(O)c(C(=O)Nc2ccc(CN)cc2)c1.Cl`, the inhibition was 16%.

The target in the next assay is T5, Caspase-2 (Homo sapiens) (UniProt P42575).
T5 sequence (whole entry): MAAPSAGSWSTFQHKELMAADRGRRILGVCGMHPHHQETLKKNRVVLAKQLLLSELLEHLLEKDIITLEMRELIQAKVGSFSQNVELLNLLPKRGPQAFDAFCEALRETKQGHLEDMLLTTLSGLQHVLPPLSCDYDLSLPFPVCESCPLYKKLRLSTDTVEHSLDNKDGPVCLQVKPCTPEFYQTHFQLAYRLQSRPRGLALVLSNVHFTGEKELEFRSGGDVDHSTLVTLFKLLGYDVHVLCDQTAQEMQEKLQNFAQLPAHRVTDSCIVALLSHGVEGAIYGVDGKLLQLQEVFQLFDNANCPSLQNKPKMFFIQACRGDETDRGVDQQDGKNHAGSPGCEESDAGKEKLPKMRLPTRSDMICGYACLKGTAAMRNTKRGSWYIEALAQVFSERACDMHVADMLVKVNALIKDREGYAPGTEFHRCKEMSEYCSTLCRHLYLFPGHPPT
Briefly: Inhibition of Caspase-2 (unknown origin) assessed as inhibition of release of AMC fluorescent product using Ac-VDVAD-AMC as substrate at 10 uM incubated for 30 mins by microplate reader relative to control. An outline of the steps:
as §1
For the compound `Cl.NCc1ccc(NC(=O)c2cc3ccccc3cc2O)cc1`, the inhibition was 4%.

On to `Cc1ccc2ccc(C(=O)Nc3ccc(CN)cc3)c(O)c2c1`, for which the inhibition was found to be 8%.

In the case of `COc1ccc2c(O)c(C(=O)Nc3ccc(CN)cc3)ccc2c1`, the inhibition came to 14%.

Regarding `Cl.NCc1ccc(NC(=O)c2ccc3ccccc3c2O)cc1`, the inhibition worked out at 30%.

Regarding `Cc1ccc(C(=O)Nc2ccc(CN)cc2)c(O)c1.Cl`, the inhibition came to 0%.

Consider `CC(C)c1ccc(C(=O)Nc2ccc(CN)cc2)c(O)c1`, for which the inhibition turned out to be 15%.

On to `CC(C)(C)c1ccc(O)c(C(=O)Nc2ccc(CN)cc2)c1.Cl`, for which the inhibition was determined as 5%.

The target in a further assay is Procathepsin L (Homo sapiens) (UniProt P07711). Briefly: Inhibition of Cathepsin L (unknown origin) assessed as inhibition of release of AMC fluorescent product using Z-LR-AMC as substrate at 10 uM incubated for 30 mins by microplate reader relative to control. Put shortly: as §1
Procathepsin L (Homo sapiens), sequence (P07711 114-333 limits assumed): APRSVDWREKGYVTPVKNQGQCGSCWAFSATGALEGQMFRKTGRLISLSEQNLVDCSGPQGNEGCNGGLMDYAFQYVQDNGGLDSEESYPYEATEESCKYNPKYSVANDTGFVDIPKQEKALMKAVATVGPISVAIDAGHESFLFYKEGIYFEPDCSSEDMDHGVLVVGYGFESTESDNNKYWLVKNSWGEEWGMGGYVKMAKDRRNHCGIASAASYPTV
Turning to `Cl.NCc1ccc(NC(=O)c2cc3ccccc3cc2O)cc1`, the inhibition was 25%.

`Cc1ccc2ccc(C(=O)Nc3ccc(CN)cc3)c(O)c2c1`: the inhibition amounted to 27%.

For `COc1ccc2c(O)c(C(=O)Nc3ccc(CN)cc3)ccc2c1`, the inhibition was found to be 28%.

Consider `Cl.NCc1ccc(NC(=O)c2ccc3ccccc3c2O)cc1`, for which the inhibition is 30%.

Consider `Cc1ccc(C(=O)Nc2ccc(CN)cc2)c(O)c1.Cl`, for which the inhibition is 32%.

As to `CC(C)c1ccc(C(=O)Nc2ccc(CN)cc2)c(O)c1`, the inhibition stood at 1%.

As to `CC(C)(C)c1ccc(O)c(C(=O)Nc2ccc(CN)cc2)c1.Cl`, the inhibition was 20%.

The next assay concerns the target T6, Kallikrein-13 (Homo sapiens) (UniProt Q9UKR3).
T6 sequence (whole entry): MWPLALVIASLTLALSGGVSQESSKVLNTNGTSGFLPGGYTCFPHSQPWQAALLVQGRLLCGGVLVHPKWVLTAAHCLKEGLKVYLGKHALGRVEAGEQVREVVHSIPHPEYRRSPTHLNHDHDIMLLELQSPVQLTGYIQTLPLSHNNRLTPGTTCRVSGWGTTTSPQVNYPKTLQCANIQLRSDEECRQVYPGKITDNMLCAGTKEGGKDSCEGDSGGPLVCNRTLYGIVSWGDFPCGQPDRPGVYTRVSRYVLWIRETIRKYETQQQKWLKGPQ
Briefly: Inhibition of KLK13 (unknown origin) assessed as inhibition of release of AMC fluorescent product using H-VPR-AMC as substrate at 10 uM incubated for 30 mins by microplate reader relative to control.
Take `Cl.NCc1ccc(NC(=O)c2cc3ccccc3cc2O)cc1`: the inhibition turned out to be 19%.

In the case of `Cc1ccc2ccc(C(=O)Nc3ccc(CN)cc3)c(O)c2c1`, the inhibition worked out at 12%.

For `COc1ccc2c(O)c(C(=O)Nc3ccc(CN)cc3)ccc2c1`, the inhibition was 0%.

For `Cl.NCc1ccc(NC(=O)c2ccc3ccccc3c2O)cc1`, the inhibition worked out at 2%.

With `Cc1ccc(C(=O)Nc2ccc(CN)cc2)c(O)c1.Cl`, the inhibition is 10%.

On to `CC(C)c1ccc(C(=O)Nc2ccc(CN)cc2)c(O)c1`, for which the inhibition stood at 15%.

For the compound `CC(C)(C)c1ccc(O)c(C(=O)Nc2ccc(CN)cc2)c1.Cl`, the inhibition was found to be 5%.

Another assay concerns the target Tissue-type plasminogen activator (Homo sapiens) (UniProt P00750). Briefly: Inhibition of tPA (unknown origin) assessed as inhibition of release of AMC fluorescent product using Z-GGR-AMC as substrate at 10 uM incubated for 30 mins by microplate reader relative to control. Put shortly:
as §1
`Cl.NCc1ccc(NC(=O)c2cc3ccccc3cc2O)cc1`: the inhibition came out at 6%.

Consider `Cc1ccc2ccc(C(=O)Nc3ccc(CN)cc3)c(O)c2c1`, for which the inhibition was determined as 9%.

As to `COc1ccc2c(O)c(C(=O)Nc3ccc(CN)cc3)ccc2c1`, the inhibition stood at 10%.

Consider `Cl.NCc1ccc(NC(=O)c2ccc3ccccc3c2O)cc1`, for which the inhibition amounted to 18%.

Turning to `Cc1ccc(C(=O)Nc2ccc(CN)cc2)c(O)c1.Cl`, the inhibition was found to be 0%.

With `CC(C)c1ccc(C(=O)Nc2ccc(CN)cc2)c(O)c1`, the inhibition amounted to 6%.

Consider `CC(C)(C)c1ccc(O)c(C(=O)Nc2ccc(CN)cc2)c1.Cl`, for which the inhibition is 11%.
